Test results taken from ChEMBL document CHEMBL4330063, “New naphthopyran analogues of LY290181 as potential tumor vascular-disrupting agents” (Eur J Med Chem, 2019).
Active and inactive are the calls of the source. The rule behind the calls is not given here.

How the values were obtained:
518A2 [1] = assay: Antiproliferative activity against human 518A2 cells after 72 hrs by MTT assay; format: functional, cell-based; details: for IC50: 518A2, 72 h
Summary of the method: (§1)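 MTT read-out after 72 h of continuous exposure. Viability is expressed as percentage of viable cells relative to untreated controls. IC50 comes from dose-response curves. Values are means±SD of four independent experiments (two for some entries). DMSO was below 1%, with vehicle controls at equal DMSO. Precipitation was excluded spectrometrically and microscopically.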

HT-29 [2] = assay: Antiproliferative activity against human HT-29 cells after 72 hrs by MTT assay; format: functional, cell-based; details: HT-29, 72 h; summary of the method: as §1
A2780 = assay: Antiproliferative activity against human A2780 cells after 72 hrs by SRB assay; format: functional, cell-based; details: A2780, 72 h
Summary of the method: (§2)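 Ovarian A2780 and cisplatin-resistant A2780cis cells were exposed for 72 h and stained with SRB. IC50 comes from dose-response curves, as means±SD of three independent experiments. Final DMSO was below 1%, with matched vehicle controls.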

[3] = Antiproliferative activity against human A2780cis cells after 72 hrs by SRB assay; format: functional, cell-based; summary of the method: as §2
DLD-1 = assay: Antiproliferative activity against human DLD1 cells after 72 hrs by MTT assay; format: functional, cell-based; details: DLD-1, 72 h; summary of the method: as §1
EA.hy 926 = assay: Antiproliferative activity against human EAhy926 cells after 72 hrs by MTT assay; format: functional, cell-based; details: EA.hy 926, 72 h; summary of the method: as §1
PANC-1 = assay: Antiproliferative activity against human PANC1 cells after 72 hrs by MTT assay; format: functional, cell-based; details: PANC-1, 72 h; summary of the method: as §1
HCT-116 = assay: Antiproliferative activity against human HCT116 cells after 72 hrs by MTT assay; format: functional, cell-based; details: HCT-116, 72 h; summary of the method: as §1
[4] = Antiproliferative activity against human KB-V1/Vbl cells after 72 hrs by MTT assay; format: functional, cell-based; summary of the method: as §1
[5] = Antiproliferative activity against human MCF7/Topo cells after 72 hrs by MTT assay; format: functional, cell-based; summary of the method: as §1
HT-29 [6] = assay: Cell cycle arrest in human HT-29 cells assessed as accumulation of cells at sub G1 phase at 100 nM after 24 hrs by propidium iodide staining-based flow cytometric analysis (reference value: 1.2 +/- 0.3%); format: functional
HT-29 [7] = assay: Cell cycle arrest in human HT-29 cells assessed as accumulation of cells at sub G1 phase at 250 nM after 24 hrs by propidium iodide staining-based flow cytometric analysis (reference value: 1.2 +/- 0.3%); format: functional
HT-29 [8] = assay: Cell cycle arrest in human HT-29 cells assessed as accumulation of cells at sub G1 phase at 350 nM after 24 hrs by propidium iodide staining-based flow cytometric analysis (reference value: 1.2 +/- 0.3%); format: functional
HT-29 [9] = assay: Cell cycle arrest in human HT-29 cells assessed as accumulation of cells at G1 phase at 100 nM after 24 hrs by propidium iodide staining-based flow cytometric analysis (reference value: 75.1 +/- 1.1%); format: functional
HT-29 [10] = assay: Cell cycle arrest in human HT-29 cells assessed as accumulation of cells at G1 phase at 250 nM after 24 hrs by propidium iodide staining-based flow cytometric analysis (reference value: 75.1 +/- 1.1%); format: functional
HT-29 [11] = assay: Cell cycle arrest in human HT-29 cells assessed as accumulation of cells at G1 phase at 350 nM after 24 hrs by propidium iodide staining-based flow cytometric analysis (reference value: 75.1 +/- 1.1%); format: functional
HT-29 [12] = assay: Cell cycle arrest in human HT-29 cells assessed as accumulation of cells at S phase at 100 nM after 24 hrs by propidium iodide staining-based flow cytometric analysis (reference value: 12.3 +/- 0.4%); format: functional
HT-29 [13] = assay: Cell cycle arrest in human HT-29 cells assessed as accumulation of cells at S phase at 250 nM after 24 hrs by propidium iodide staining-based flow cytometric analysis (reference value: 12.3 +/- 0.4%); format: functional
HT-29 [14] = assay: Cell cycle arrest in human HT-29 cells assessed as accumulation of cells at S phase at 350 nM after 24 hrs by propidium iodide staining-based flow cytometric analysis (reference value: 12.3 +/- 0.4%); format: functional
HT-29 [15] = assay: Cell cycle arrest in human HT-29 cells assessed as accumulation of cells at G2/M phase at 100 nM after 24 hrs by propidium iodide staining-based flow cytometric analysis (reference value: 11.4 +/- 1.4%); format: functional
HT-29 [16] = assay: Cell cycle arrest in human HT-29 cells assessed as accumulation of cells at G2/M phase at 250 nM after 24 hrs by propidium iodide staining-based flow cytometric analysis (reference value: 11.4 +/- 1.4%); format: functional
HT-29 [17] = assay: Cell cycle arrest in human HT-29 cells assessed as accumulation of cells at G2/M phase at 350 nM after 24 hrs by propidium iodide staining-based flow cytometric analysis (reference value: 11.4 +/- 1.4%); format: functional
Chorioallantoic membrane [18] = assay: Antiangiogenic activity in Leghorn chicken embryo chorioallantoic membrane assessed as disruption of smaller blood vessels at 5 nmol after 6 hrs by light microscopic analysis; format: functional, tissue-based; details: Gallus gallus
Summary of the method: (§3)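 Fertilized chicken eggs, CAM assay. Compound was applied topically into a small silicon foil ring placed on the CAM. The membrane and its extraembryonal blood vessels were monitored over 24 h, with observations at 6 h and 24 h post application.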

Chorioallantoic membrane [19] = assay: Antiangiogenic activity in Leghorn chicken embryo chorioallantoic membrane assessed as induction of hemorrhages at 5 nmol after 6 hrs by light microscopic analysis; format: functional, tissue-based; details: Gallus gallus; summary of the method: as §3
Chorioallantoic membrane [20] = assay: Antiangiogenic activity in Leghorn chicken embryo chorioallantoic membrane assessed as induction of hemorrhages at 5 nmol after 24 hrs by light microscopic analysis; format: functional, tissue-based; details: Gallus gallus; summary of the method: as §3
Chorioallantoic membrane [21] = assay: Antiangiogenic activity in Leghorn chicken embryo chorioallantoic membrane assessed as reduction in diameter of main blood vessel at 5 nmol after 24 hrs by light microscopic analysis; format: functional, tissue-based; details: Gallus gallus; summary of the method: as §3
Chorioallantoic membrane [22] = assay: Antiangiogenic activity in Leghorn chicken embryo chorioallantoic membrane assessed as reduction in blood vessel area at 5 nmol after 6 hrs by light microscopic analysis relative to control; format: functional, tissue-based; details: Gallus gallus
Summary of the method: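 The CAM assay was run with topical application into a silicon foil ring atop the CAM of fertilized chicken eggs. Area covered by blood vessels was quantified by fractal analysis relative to control.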

Chorioallantoic membrane [23] = assay: Antiangiogenic activity in Leghorn chicken embryo chorioallantoic membrane assessed as effect on blood vessel length at 5 nmol after 6 hrs by light microscopic analysis; format: functional, tissue-based; details: Gallus gallus; summary of the method: as §3
518A2 [24] = assay: Induction of apoptosis in human 518A2 cells assessed as accumulation at subG1 phase; format: functional, cell-based
518A2 [25] = assay: Induction of cell cycle arrest in human 518A2 cells; format: functional, cell-based
HT-29 [26] = assay: Cell cycle arrest in human HT-29 cells assessed as accumulation of cells at G2/M phase after 24 hrs by propidium iodide staining-based flow cytometric analysis; format: functional
Chorioallantoic membrane [27] = assay: Antiangiogenic activity in Leghorn chicken embryo chorioallantoic membrane assessed as disruption of smaller blood vessels at 5 nmol after 24 hrs by light microscopic analysis; format: functional, tissue-based; details: Gallus gallus; summary of the method: as §3

In the case of `N#CC1=C(N)Oc2c(cc(Cl)c3ccccc23)C1c1cccc(C#N)c1` (stereo not drawn), the Activity (518A2 [1]) is reported as “Dose-dependent effect”, the IC50 (518A2 [1]) is reported as 0.0605 µM and the IC50 (HT-29 [2]) is reported as 0.0673 µM. For the same compound, the IC50 (A2780) was 0.0499 µM, the IC50 [3] was 0.0567 µM and the IC50 (DLD-1) was 0.0694 µM. For the same compound, the IC50 (EA.hy 926) was 0.0786 µM, the IC50 (PANC-1) was 0.0549 µM and the IC50 (HCT-116) was 0.0735 µM. For the same compound, the IC50 [4] was 0.0559 µM, the IC50 [5] was 0.0581 µM and the Activity (HT-29 [6]) was 19.8%. For the same compound, the Activity (HT-29 [7]) was 27.8%, the Activity (HT-29 [8]) was 27% and the Activity (HT-29 [9]) was 51.7%. It also gave an Activity (HT-29 [10]) of 22.2%, an Activity (HT-29 [11]) of 13% and an Activity (HT-29 [12]) of 16.1%. The Activity (HT-29 [13]) was 9.1%, the Activity (HT-29 [14]) was 8.5% and the Activity (HT-29 [15]) was 12.3%. For the same compound, the Activity (HT-29 [16]) was 40.9%, the Activity (HT-29 [17]) was 51.6% and the Activity (Chorioallantoic membrane [18]) was “Active”. The Activity (Chorioallantoic membrane [19]) was “Active”, the Activity (Chorioallantoic membrane [20]) was “inactive” and the Activity (Chorioallantoic membrane [21]) was “Active”. For the same compound, the Activity (Chorioallantoic membrane [22]) was “inactive”, the Activity (Chorioallantoic membrane [23]) was “inactive” and the Activity (518A2 [24]) was “Active”. For the same compound, the Activity (518A2 [25]) was “inactive”, the Activity (HT-29 [26]) was “Dose-dependent effect” and the Activity (Chorioallantoic membrane [27]) was “inactive”.

With `N#CC1=C(N)Oc2c(cc(Cl)c3ccccc23)C1c1cccc(Br)c1` (stereo not drawn) the Activity (518A2 [1]) was “Dose-dependent effect”, the IC50 (518A2 [1]) was 0.229 µM and the IC50 (HT-29 [2]) was 0.245 µM. It also gave an IC50 (A2780) of 0.155 µM and an IC50 [3] of 0.166 µM.

In the case of `N#CC1=C(N)Oc2c(ccc3ccccc23)C1c1cccc(S(F)(F)(F)(F)F)c1` (stereo not drawn), the Activity (518A2 [1]) is reported as “Dose-dependent effect”, the IC50 (518A2 [1]) is reported as 0.505 µM and the IC50 (HT-29 [2]) is reported as 0.57 µM. For the same compound, the IC50 (A2780) was 0.188 µM and the IC50 [3] was 0.265 µM.

With `COc1cc(C2C(C#N)=C(N)Oc3c2ccc2ccccc32)ccc1OCc1ccccc1` (stereo not drawn) the Activity (518A2 [1]) was “Dose-dependent effect”, the IC50 (518A2 [1]) was 1.66 µM and the IC50 (HT-29 [2]) was 5.82 µM. The IC50 (A2780) was 2.15 µM and the IC50 [3] was 2.34 µM.

For `N#CC1=C(N)Oc2c(cc(Cl)c3ccccc23)C1c1ccccc1Cl` (stereo not drawn), the Activity (518A2 [1]) was “Dose-dependent effect”, the IC50 (518A2 [1]) was 9.91 µM and the IC50 (HT-29 [2]) was 2.03 µM. For the same compound, the IC50 (A2780) was 0.912 µM and the IC50 [3] was 0.973 µM.

With `N#CC1=C(N)Oc2c(ccc3ccccc23)C1c1ccc(S(F)(F)(F)(F)F)cc1` (stereo not drawn) the Activity (518A2 [1]) was “Dose-dependent effect”, the IC50 (518A2 [1]) was 7.13 µM and the IC50 (HT-29 [2]) was 9.97 µM. For the same compound, the IC50 (A2780) was 5.16 µM and the IC50 [3] was 5.58 µM.
